Measurements as given in ChEMBL document CHEMBL3526127, “Absorption, elimination, and metabolism of CS-1036, a novel α-amylase inhibitor in rats and monkeys, and the relationship between gastrointestinal distribution and suppression of glucose absorption” (Drug Metab Dispos, 2013).

Legend:
[1] = Half life in F344 rat at 0.3 mg/kg, po administered as single dose by LC-MS/MS method; type: ADME, organism-based; design: dose 0.3 mg/kg, route oral; details: in vivo
[2] = AUClast in F344 rat at 0.3 mg/kg, po administered as single dose by LC-MS/MS method; type: ADME, organism-based; design: time 0 - last, dose 0.3 mg/kg, route oral; details: plasma
How it was run: (§1)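 Fasted male F344 rats (146–185 g) or male cynomolgus monkeys (3.48–4.29 kg), n = 4 per dose, given single iv or oral dose of 0.3, 1.0, 3.0 or 10.0 mg/kg; monkeys dosed with 2-week washouts. Blood sampled to 48 h; plasma stored frozen. LC-MS/MS with deuterated internal standard. Noncompartmental analysis: AUClast by trapezoidal rule; AUC0–inf = AUClast + Ctz/terminal rate constant; mean ± S.D.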

[3] = AUC (0 to infinity) in F344 rat at 10 mg/kg, iv administered as single dose by LC-MS/MS method; type: ADME, organism-based; design: time infinity, dose 10 mg/kg, route intravenous; details: plasma; how it was run: as §1
[4] = AUClast in F344 rat at 10 mg/kg, po administered as single dose by LC-MS/MS method; type: ADME, organism-based; design: time 0 - last, dose 10 mg/kg, route oral; details: plasma; how it was run: as §1
[5] = Cmax in F344 rat at 1 mg/kg, po administered as single dose by LC-MS/MS method; type: ADME, organism-based; design: dose 1 mg/kg, route oral; details: in vivo
How it was run: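 Fasted male F344 rats (146–185 g) and cynomolgus monkeys (3.48–4.29 kg), n = 4 each, received a single oral dose; monkeys had 2-week washouts. Plasma sampled up to 48 h, stored at […], assayed by LC-MS/MS with a deuterated internal standard. Cmax taken from observed data by noncompartmental analysis; mean ± S.D. (n = 3 or 4).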

[6] = Half life in cynomolgus monkey at 10 mg/kg, iv administered as single dose by LC-MS/MS method; type: ADME, organism-based, Macaca fascicularis; design: dose 10 mg/kg, route intravenous; details: in vivo
How it was run: (§2)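 Male F344 rats (146–185 g) and male cynomolgus monkeys (3.48–4.29 kg), n = 4 each, fasted overnight, received single iv or oral doses of 0.3, 1.0, 3.0 or 10.0 mg/kg. Monkeys had 2-week washouts between doses. Plasma was sampled to 48 h and assayed by LC-MS/MS with deuterated internal standard. Noncompartmental analysis: tmax observed; t1/2 by regression on ≥3 terminal log points; Vss = dose·AUMC/(AUC0–inf)²; Foral = oral/iv AUC0–inf at the same dose.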

[7] = Clearance in cynomolgus monkey at 3 mg/kg, iv administered as single dose by LC-MS/MS method; type: ADME, organism-based, Macaca fascicularis; design: dose 3 mg/kg, route intravenous; details: in vivo
How it was run: (§3)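 Fasted male F344 rats (146–185 g) and male cynomolgus monkeys (3.48–4.29 kg), n = 4 each, received a single iv dose; monkeys had 2-week washouts between doses. Blood was sampled up to 48 h and plasma stored at […]. Plasma parent was quantified by LC-MS/MS with a deuterated internal standard. CL = dose/AUC0–inf by noncompartmental analysis; mean ± S.D.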

[8] = Oral bioavailability in F344 rat at 10 mg/kg administered as single dose by LC-MS/MS method; type: ADME, organism-based; details: in vivo; how it was run: as §2
[9] = Volume of distribution at steady state in F344 rat at 10 mg/kg, iv administered as single dose by LC-MS/MS method; type: ADME, organism-based; design: dose 10 mg/kg, route intravenous; details: in vivo, read-out: Vdss; how it was run: as §2
[10] = Half life in cynomolgus monkey at 0.3 mg/kg, iv administered as single dose by LC-MS/MS method; type: ADME, organism-based, Macaca fascicularis; design: dose 0.3 mg/kg, route intravenous; details: in vivo; how it was run: as §2
[11] = Clearance in cynomolgus monkey at 1 mg/kg, iv administered as single dose by LC-MS/MS method; type: ADME, organism-based, Macaca fascicularis; design: dose 1 mg/kg, route intravenous; details: in vivo; how it was run: as §3
[12] = AUC (0 to infinity) in F344 rat at 1 mg/kg, po administered as single dose by LC-MS/MS method; type: ADME, organism-based; design: dose 1 mg/kg, route oral, time infinity; details: plasma; how it was run: as §1
[13] = AUClast in F344 rat at 3 mg/kg, iv administered as single dose by LC-MS/MS method; type: ADME, organism-based; design: time 0 - last, dose 3 mg/kg, route intravenous; details: plasma; how it was run: as §1
[14] = Volume of distribution at steady state in cynomolgus monkey at 3 mg/kg, iv administered as single dose by LC-MS/MS method; type: ADME, organism-based, Macaca fascicularis; design: dose 3 mg/kg, route intravenous; details: in vivo, read-out: Vdss; how it was run: as §2
[15] = Half life in F344 rat at 1 mg/kg, iv administered as single dose by LC-MS/MS method; type: ADME, organism-based; design: dose 1 mg/kg, route intravenous; details: in vivo
How it was run: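 Fasted male F344 rats (146–185 g, n = 4 per dose) received single i.v. CS-1036. Plasma was sampled up to 48 h and analysed by LC-MS/MS. t1/2 came from noncompartmental regression of three or more log-transformed terminal-phase points. Mean ± S.D.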

[16] = Drug excretion in F344 rat feces at 1 mg/kg, iv administered as single dose after 0 to 168 hrs by scintillation counting method; type: ADME, organism-based; design: dose 1 mg/kg, route intravenous; details: in vivo
How it was run: (§4)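 Fasted F344 rats (152–156 g iv via tail vein; 154–159 g oral; n = 4) received [14C]-labelled drug at 1 mg/kg (41.9 µCi/kg). Animals were kept in metabolic cages; urine and feces were collected to 168 h, and expired CO2 was trapped in 2-aminoethanol/2-methoxyethanol (1:1) to 48 h. Samples were counted by liquid scintillation (feces homogenized). Results are % of dose, mean ± S.D.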

[17] = Drug excretion in F344 rat feces at 1 mg/kg, iv administered as single dose after 0 to 48 hrs by scintillation counting method; type: ADME, organism-based; design: dose 1 mg/kg, route intravenous; details: in vivo; how it was run: as §4
[18] = Drug excretion in F344 rat feces at 1 mg/kg, po administered as single dose after 0 to 168 hrs by scintillation counting method; type: ADME, organism-based; design: dose 1 mg/kg, route oral; details: in vivo; how it was run: as §4
[19] = Drug excretion in F344 rat urine at 1 mg/kg, po administered as single dose after 0 to 168 hrs by scintillation counting method; type: ADME, organism-based; design: dose 1 mg/kg, route oral; details: in vivo; how it was run: as §4
[20] = Drug excretion in bile duct cannulated F344 rat bile at 1 mg/kg, po administered as single dose after 0 to 48 hrs by scintillation counting method; type: ADME, organism-based; design: dose 1 mg/kg, route oral; details: in vivo
How it was run: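 Common bile duct was cannulated under diethyl ether in fasted F344 rats. After recovery, [14C]-labelled drug (1 mg/kg, 41.9 µCi/kg) was given iv via tail vein or by oral gavage (n = 4). Rats were held in Bollman cages and bile was collected at 4°C over 0–48 h intervals. Bile was counted by liquid scintillation; % of dose.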

[21] = Drug distribution in F344 rat cecum at 1 mg/kg, po administered as single dose after 2 hrs by scintillation counting method; type: ADME, organism-based, Caecum; design: dose 1 mg/kg, route oral; details: in vivo
How it was run: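 [14C]-labelled drug (1 mg/kg, 42.4 µCi/kg) was given orally to fasted F344 rats (148–168 g, n = 3). Contents of stomach, duodenum+jejunum, ileum and cecum were washed out with water at 0.5–8 h, homogenized, solubilized and counted by liquid scintillation. Results are % of dose, mean ± S.D.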

[22] = Drug excretion in F344 rat feces at 1 mg/kg, po administered as single dose after 24 hrs by scintillation counting method; type: ADME, organism-based; design: dose 1 mg/kg, route oral; details: in vivo
How it was run: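 [14C]-labelled drug (1 mg/kg, 42.2 µCi/kg) was given orally to fasted F344 rats (164–168 g, n = 3). Urine and feces were collected to 24 h; feces were homogenized in 9 volumes of water, combusted and counted. Parent fraction came from the excreted radioactivity times the radio-HPLC (HILIC) peak-area ratio; mean ± S.D.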

[23] = Drug metabolism in F344 rat feces assessed as 1,4-dideoxy-1,4-imino-D-arabinitol formation by LC-MS/MS method; type: ADME, tissue-based
Plasma = assay: Drug metabolism in po dosed monkey plasma by LC-MS/MS method; details: cynomolgus monkey, in vivo

C[C@H]1O[C@@H](O[C@H]2[C@H](O)[C@@H](O)[C@@H](O[C@H]3[C@H](O)CN[C@@H]3CO)O[C@@H]2CO)[C@H](O)[C@@H](O)[C@@H]1O
half-life [1]: 2.69 h
AUC(0-t) [2]: 42.1 ng·h/mL
AUC(0-inf) [3]: 53200 ng·h/mL
AUC(0-t) [4]: 1050 ng·h/mL
Cmax [5]: 45.5 ng/mL
half-life [6]: 30 h
clearance [7]: 2.75 mL/min/kg
bioavailability [8]: 2.03%
Vd [9]: 0.222 L/kg
half-life [10]: 2.51 h
clearance [11]: 2.84 mL/min/kg
AUC(0-inf) [12]: 115 ng·h/mL
AUC(0-t) [13]: 18700 ng·h/mL
Vd [14]: 0.262 L/kg
half-life [15]: 18.4 h

C[C@H]1O[C@@H](O[C@H]2[C@H](O)[C@@H](O)[C@@H](O[14C@H]3[14C@H](O)[14CH2]N[14C@@H]3[14CH2]O)O[C@@H]2CO)[C@H](O)[C@@H](O)[C@@H]1O
Drug excretion [16]: 17.82%
Drug excretion [17]: 15.66%
Drug excretion [18]: 80.28%
Drug excretion [19]: 15.32%
Drug excretion [20]: 0.59%
Drug uptake [21]: 49.9%
Drug excretion [22]: 70.3%
Drug metabolism [23]: metabolite_detected
Drug metabolism (Plasma): metabolite_not_detected
